TRPC4 potent: positive allosteric modulators of TRPC4, primary screen, cell-based, mouse TRPC4beta, HEK293 mu-opioid, Fluo-4 calcium; DAMGO EC20, Fluo-4 Ca2+ flux; stronger effect = higher value; AID 2227, 2009; 310,000 compounds, 0.42% hits; B-score at 10 µM; Short transient receptor potential channel 4 (Mus musculus), Q9QUQ5;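 active means B-score of calcium response area above 5 SD of library B-scores, with initial fluorescence ratio within 5 SD of library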
TRPC4 block: inhibitors of mouse TRPC4 channel, primary screen, Fluo4 calcium, HEK293 TRPC4beta/mu-opioid cells | B-score at 10 µM | DAMGO-evoked Fluo4 calcium flux; stronger effect = lower value | Short transient receptor potential channel 4 (Mus musculus), Q9QUQ5 | 300,000 compounds, 0.39% hits;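 active means B-score over 3 SD under the library average, no early fluorescence shift, positive overall ratio signal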
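Material: HEK293 cells with stable TRPC4beta plus mu-opioid receptor expression; probe or stimulus: DAMGO in two steps, submaximal then maximal; technique: Fluo4 calcium fluorescence by kinetic imaging, 5 s 1 Hz baseline; measure: integrated fluorescence ratio relative to baseline, converted to per-well B score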
TRPC6 activator: mouse TRPC6 channel activators, primary screen, cell-based, HEK293, membrane potential dye | B-score at 10 µM | 310,000 compounds, 0.13% hits | HEK293-TRPC6 membrane potential dye fluorescence; stronger effect = higher value | AID 2550, 2010 | Short transient receptor potential channel 6 (Mus musculus), Q61143;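 active means B-score of the integrated fluorescence ratio above library mean plus 3 SD, and starting fluorescence ratio within library mean plus 5 SD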;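 further: higher score means more depolarization so channel activation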
Target sequence (Q61143 whole entry, looked up): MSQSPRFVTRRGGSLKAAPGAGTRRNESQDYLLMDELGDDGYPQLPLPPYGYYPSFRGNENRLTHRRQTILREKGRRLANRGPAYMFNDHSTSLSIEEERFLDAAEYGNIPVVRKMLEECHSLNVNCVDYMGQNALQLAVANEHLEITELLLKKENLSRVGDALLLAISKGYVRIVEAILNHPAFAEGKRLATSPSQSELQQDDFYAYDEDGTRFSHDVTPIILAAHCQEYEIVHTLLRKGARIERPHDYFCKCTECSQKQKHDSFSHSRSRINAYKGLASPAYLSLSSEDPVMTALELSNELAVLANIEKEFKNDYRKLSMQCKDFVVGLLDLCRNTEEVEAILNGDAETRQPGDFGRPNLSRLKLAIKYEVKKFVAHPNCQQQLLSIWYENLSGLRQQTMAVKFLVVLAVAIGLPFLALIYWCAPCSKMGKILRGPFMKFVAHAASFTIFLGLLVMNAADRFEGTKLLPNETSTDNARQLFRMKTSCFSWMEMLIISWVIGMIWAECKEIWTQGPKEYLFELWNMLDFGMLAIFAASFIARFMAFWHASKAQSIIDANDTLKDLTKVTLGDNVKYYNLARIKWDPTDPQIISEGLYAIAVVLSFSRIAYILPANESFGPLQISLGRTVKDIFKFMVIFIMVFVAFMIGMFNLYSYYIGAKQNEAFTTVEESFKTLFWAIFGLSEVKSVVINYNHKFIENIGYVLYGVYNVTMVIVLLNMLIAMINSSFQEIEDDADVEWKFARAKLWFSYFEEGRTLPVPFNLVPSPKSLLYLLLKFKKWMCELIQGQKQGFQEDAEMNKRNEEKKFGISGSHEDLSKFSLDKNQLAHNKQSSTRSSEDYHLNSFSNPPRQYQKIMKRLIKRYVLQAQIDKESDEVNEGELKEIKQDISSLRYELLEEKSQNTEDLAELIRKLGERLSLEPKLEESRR
TRPC4 act: activators of mouse TRPC4 channel, primary screen, Fluo4 calcium, HEK293 TRPC4beta/mu-opioid cells. Short transient receptor potential channel 4 (Mus musculus), Q9QUQ5. Fluo4 calcium fluorescence; stronger effect = higher value. B-score at 10 µM. 310,000 compounds, 0.49% hits. AID 2237, 2010;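 active means B-score above 5 SD of library B-scores, and initial fluorescence ratio not above library mean plus 5 SD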;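 further: positive B-score marks a calcium rise read as TRPC4 activation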
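Material: TRPC4beta and mu-opioid receptor HEK293 stable cells | Incubation: 45 min room-temperature Fluo4 loading, 110 s read | Detection: Kinetic Fluo4 calcium fluorescence | Measure: Integrated baseline-normalised fluorescence ratio, converted to per-well B score | Benchmarks: Low control buffer alone, high control maximal DAMGO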
TRPC6 inh: mouse TRPC6 channel inhibitors, primary screen, cell-based, HEK293, membrane potential dye. AID 2553, 2010. ACh-evoked depolarization; stronger effect = lower value. B-score at 10 µM. Short transient receptor potential channel 6 (Mus musculus), Q61143. 310,000 compounds, 1.1% hits;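 active means B-score under library mean minus 3 SD, initial fluorescence not abnormally high, positive integrated signal ratio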;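 further: B-score derived from integrated fluorescence ratio over the kinetic read; more negative B-score means stronger inhibition of depolarization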
TRPC4 spec 2: second selectivity test of TRPC6 inhibitors: effect on mouse TRPC4. 920 compounds, 42% hits. HEK293 TRPC4/MOR, membrane potential dye fluorescence; channel activated by saturating DAMGO dose. shares compounds with TRPC6 inh. inhibition, % at 10 µM;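 active means compounds whose fluorescence signal differed from control wells by over 3 SD, either direction, in both duplicate plates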
TRPC4 spec: mouse TRPC4 modulation by TRPC6 hits, confirmation, selectivity assay for TRPC6 inhibitor project, cell-based, HEK293 TRPC4/mu-opioid, membrane potential dye. shares compounds with TRPC6 inh. membrane potential fluorescence. activity change, negative = inhibition, % at 10 µM. 920 compounds, 61% hits;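 active means rise or fall in signal beyond 3 SD of buffer-only wells in both replicate plates, either sign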;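 further: integrated kinetic ratio of fluorescence range over baseline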
HEK293 MPD ctr 2-1: nonspecific membrane potential effects, parental HEK293, confirmation, counter-screen for TRPC6 inhibitor project, cell-based, second counter screen; parental HEK293 membrane potential dye fluorescence; maximal acetylcholine challenge after compound addition; 920 compounds, 31% hits; AID 2779, 2010; shares compounds with TRPC6 inh; signal change vs control, % at 10 µM;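 active means membrane potential signal moving either way by over 3 SD of the maximum-effect control, in both duplicate plates, meaning non-specific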
HEK293 MPD ctr-1: membrane potential modulation in parental HEK293, confirmation, counter-screen for TRPC6 inhibitor project, cell-based; shares compounds with TRPC6 inh; parental HEK293 membrane potential dye fluorescence; membrane potential signal change, % at 10 µM; 920 compounds, 60% hits; AID 2780, 2010;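 active means membrane potential signal shifting up or down by more than 3 SD of buffer-only wells, on both duplicate plates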
HEK293 MPD ctr-2: parental HEK293 membrane potential modulation, confirmation, counter-screen for TRPC6 modulator project, cell-based. shares compounds with TRPC6 inh. membrane potential dye fluorescence. membrane potential signal change, % at 10 µM. 2,400 compounds, 51% hits;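 active means membrane potential signal moves up or down beyond 5 SD from buffer-only wells, on both duplicate plates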
HEK293 MPD ctr 2-2: second counter-screen for TRPC6 modulators: effect in parental HEK293 cells; shares compounds with TRPC6 inh; membrane potential dye fluorescence; after compound, maximal acetylcholine stimulation; inhibition, % at 10 µM; 2,400 compounds, 14% hits;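 active means membrane potential signal drops by more than 5 SD from the mean control signal, in both duplicate plates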
TRPC4 ctr mod: TRPC4 modulation by TRPC6 hit compounds, confirmation, selectivity assay for TRPC6 modulator project, cell-based, HEK293 TRPC4/mu-opioid, membrane potential dye, mouse; membrane potential fluorescence; shares compounds with TRPC6 inh; 2,400 compounds, 69% hits; AID 488927, 2010; percent change from control (negative = decrease, positive = increase), % at 10 µM;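 active means membrane potential signal moved up or down beyond 5 SD of buffer control wells, in both duplicate plates, actives on both sides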
TRPC4 ctr inh 2: second selectivity test of TRPC6 modulators against mouse TRPC4; HEK293 TRPC4/mu-opioid, membrane potential dye fluorescence; stimulated with maximal-effect DAMGO; 2,400 compounds, 55% hits; inhibition, % at 10 µM; shares compounds with TRPC6 inh; AID 488928;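 active means drop in membrane potential signal beyond 5 SD of the control wells in both duplicate plates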;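 further: TRPC4 counter screen for TRPC6 hits run under conditions tuned for TRPC6 not TRPC4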
TRPC6 inh conf: mouse TRPC6 channel inhibitors, confirmation, HEK293 cells, membrane potential dye, duplicate; shares compounds with TRPC6 inh; inhibition, % at 10 µM; 3,300 compounds, 43% hits; ACh-evoked depolarization;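 active means fluorescence ratio falls more than 5 SD below the full-stimulation control mean, in both duplicate runs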;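 further: integrated fluorescence ratio of peak minus minimum over baseline after agonist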
TRPC6 act conf: mouse TRPC6 channel activators, confirmation, HEK293 cells, membrane potential dye, duplicate; HEK293-TRPC6 membrane potential dye fluorescence, FDSS; 2,800 compounds, 11% hits; activation, % at 10 µM; shares compounds with TRPC6 inh; AID 488961, 2010;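 active means ratio signal rise beyond 5 SD above unstimulated control wells' mean, seen in both duplicate runs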
Numbers stand for hits; i = inactive; nt = no result shown. An excerpt weighted towards active compounds, which were near 2.3% of everything screened.

SMILES	TRPC4 potent	TRPC4 block	TRPC6 activator	TRPC4 act	TRPC6 inh	TRPC4 spec 2	TRPC4 spec	HEK293 MPD ctr 2-1	HEK293 MPD ctr-1	HEK293 MPD ctr-2	HEK293 MPD ctr 2-2	TRPC4 ctr mod	TRPC4 ctr inh 2	TRPC6 inh conf	TRPC6 act conf
CC(=N)c1c(O)c2ccccc2oc1=O	i	i	i	i	i	nt	nt	nt	nt	nt	nt	nt	nt	nt	nt
COc1ccc2cc3[n+](cc2c1OC)CCc1cc2c(cc1-3)OCO2	i	i	i	i	-5.15	nt	nt	nt	nt	i	110.0%	i	i	i	i
Cc1ccc(NS(C)(=O)=O)c(C(=O)c2ccccc2)c1	i	i	i	i	i	nt	nt	nt	nt	nt	nt	nt	nt	nt	nt
CN1CCN(c2ccccc2NC(=O)c2cc3ccccc3o2)CC1	i	i	i	i	-12.8	25.0%	-21.8%	i	-212.0%	nt	nt	nt	nt	71.9%	i
CC1=CC2=NC(=O)/C(=C\c3cc(C)n(-c4cccc(Cl)c4)c3C)C(=N)N2O1	i	i	i	i	i	nt	nt	nt	nt	nt	nt	nt	nt	nt	nt
Cc1cc(NCCNC2=CC(=O)CCC2)nc2ccccc12	i	i	i	i	-5.5	nt	nt	nt	nt	-168%	i	-27%	31%	i	i
Cc1cc(C)n(-c2cc(N3CCN(C(=O)c4ccccc4C)CC3)ccc2[N+](=O)[O-])n1	i	i	i	i	i	nt	nt	nt	nt	nt	nt	nt	nt	nt	nt
CC(C)(C)c1ccc(S(=O)(=O)N2CCC(CO)(CC3CCCCO3)CC2)cc1 (stereo not given)	i	i	i	i	-5.8	nt	nt	nt	nt	i	i	17%	i	i	nt
Cc1ccc(N2C(=O)C3C4C=CC(CC4)C3C2=O)c([N+](=O)[O-])c1 (stereo not given)	i	i	i	i	i	nt	nt	nt	nt	nt	nt	nt	nt	nt	nt
CCCn1c(NCc2ccc3c(c2)OCO3)nc2ccccc21	i	i	i	i	-5.2	nt	nt	nt	nt	i	i	8.0%	74%	44%	i
CCN1CCN(c2nn3c(=O)c4ccccc4nc3c3ccccc23)CC1	i	i	i	i	-5.3	nt	nt	nt	nt	i	i	i	52%	42%	i
